Ki, IC50 and CC50 data for 17 molecules are collected here from ChEMBL document CHEMBL1146139, “Design and synthesis of novel HIV-1 protease inhibitors incorporating oxyindoles as the P2'-ligands” (Bioorg Med Chem Lett, 2006).

The target in test [1] is Human immunodeficiency virus type 1 protease (Human immunodeficiency virus 1, UniProt Q72874). The test is described as follows: Inhibitory activity against HIV protease. An outline of the steps: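 Enzyme inhibition constants measured against HIV-1 protease following a previously published protocol. Values are means of two determinations.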
In test [2] the test system is MT2. As to the kind of experiment: Antiviral activity against HIV1 IIIB strain in MT2 cells. The test is classed as functional, cell-based. In outline: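 IC50 from inhibition of HIV-1 IIIb-induced cytopathogenicity in MT-2 cells. Assays run in duplicate; values are means of two or three determinations.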
Test [3] concerns MT2. The test is described as follows: Cytotoxicity against MT2 cells. The test is classed as functional. The note with it: Homo sapiens.

For `O=C(N[C@@H](Cc1ccccc1)[C@H](O)CN1CC=CCCC12C(=O)Nc1ccccc12)O[C@H]1CO[C@H]2OCC[C@H]21` (stereo partly specified), in test [1], the Ki – broadly, the equilibrium dissociation constant of an inhibitor or competing ligand from its target – was above 1 µM. On the same count and under the same terms, under `C=CCCC1(N(CC=C)C[C@@H](O)[C@H](Cc2ccccc2)NC(=O)O[C@H]2CO[C@H]3OCC[C@H]32)C(=O)Nc2ccccc21` (stereo partly specified) stands 0.047 µM; under `CC1(N(Cc2ccccc2)C[C@@H](O)[C@H](Cc2ccccc2)NC(=O)O[C@H]2CO[C@H]3OCC[C@H]32)C(=O)Nc2ccccc21` (stereo partly specified), 0.026 µM; under `O=C(N[C@@H](Cc1ccccc1)[C@H](O)CN1CCCCCC12C(=O)Nc1ccccc12)O[C@H]1CO[C@H]2OCC[C@H]21` (stereo partly specified), above 1 µM. Still for that read-out and setting: next, `O=C(N[C@@H](Cc1ccccc1)[C@H](O)CN1CC=CCC12C(=O)Nc1ccccc12)O[C@H]1CO[C@H]2OCC[C@H]21` (stereo partly specified): 0.126 µM. On to `CC(C)CCN(C[C@@H](O)[C@H](Cc1ccccc1)NC(=O)O[C@H]1CO[C@H]2OCC[C@H]21)C1(C)C(=O)Nc2ccccc21` (stereo partly specified), for which, in test [1], the inhibition constant (Ki) was determined as 0.007 µM. Still for that read-out and setting: under `C=CCN(C[C@@H](O)[C@H](Cc1ccccc1)NC(=O)O[C@H]1CO[C@H]2OCC[C@H]21)C1(CC=C)C(=O)Nc2ccccc21` (stereo partly specified) stands 0.005 µM.

The molecule `O=C(N[C@@H](Cc1ccccc1)[C@H](O)CN1CCCCC12C(=O)Nc1ccccc12)O[C@H]1CO[C@H]2OCC[C@H]21` (stereo partly specified) returned an inhibition constant Ki in test [1] above 1 µM.

As for `CC(C)CN(C[C@@H](O)[C@H](Cc1ccccc1)NC(=O)O[C@H]1CO[C@H]2OCC[C@H]21)C1(C)C(=O)Nc2ccccc21` (stereo in doubt; 3a), in the test with MT2 [2] (Homo sapiens, IIIB, MT2), 0.3 µM corresponded to half-maximal inhibition (IC50). This molecule also registered an inhibition constant (Ki) in test [1] of 0.006 µM. In the test on MT2 [3], the CC50 (in general, the concentration that lowers cell viability or growth by half) was above 10 µM. As to `CC(C)CN(C[C@@H](O)[C@H](Cc1ccccc1)NC(=O)O[C@H]1CO[C@H]2OCC[C@H]21)C1(C)C(=O)Nc2ccccc21` (stereo in doubt; 3b), half-maximal inhibition in the test on MT2 [2] (mt2) (IC50) required 0.48 µM. Further, the inhibitory constant (Ki) in test [1] is 0.003 µM. Molecule `C=CCC1(N(CC(C)C)C[C@@H](O)[C@H](Cc2ccccc2)NC(=O)O[C@H]2CO[C@H]3OCC[C@H]32)C(=O)Nc2ccccc21` (stereo in doubt; 14a) registered a Ki in test [1] of 0.002 µM. In turn, `C=CCC1(N(CC(C)C)C[C@@H](O)[C@H](Cc2ccccc2)NC(=O)O[C@H]2CO[C@H]3OCC[C@H]32)C(=O)Nc2ccccc21` (stereo in doubt; 14b) displayed a Ki in test [1] of 0.007 µM. As for `COc1ccc2c(c1)C(C)(N(CC(C)C)C[C@@H](O)[C@H](Cc1ccccc1)NC(=O)O[C@H]1CO[C@H]3OCC[C@H]31)C(=O)N2` (stereo in doubt; 15a), the affinity in test [1], expressed as Ki, was 0.102 µM. Same read-out and setting: next, `COc1ccc2c(c1)C(C)(N(CC(C)C)C[C@@H](O)[C@H](Cc1ccccc1)NC(=O)O[C@H]1CO[C@H]3OCC[C@H]31)C(=O)N2` (stereo in doubt; 15b): 0.13 µM; `CC(C)CN(C[C@@H](O)[C@H](Cc1ccccc1)NC(=O)O[C@H]1CO[C@H]2OCC[C@H]21)C1(C)C(=O)N(C)c2ccccc21` (stereo in doubt; 16a): 0.042 µM. `CC(C)CN(C[C@@H](O)[C@H](Cc1ccccc1)NC(=O)O[C@H]1CO[C@H]2OCC[C@H]21)C1(C)C(=O)N(C)c2ccccc21` (stereo in doubt; 16b): the Ki in test [1] was determined as 0.06 µM. With `CC(C)(C)NC(=O)[C@@H]1C[C@@H]2CCCC[C@@H]2CN1C[C@@H](O)[C@H](Cc1ccccc1)NC(=O)[C@H](CC(N)=O)NC(=O)c1ccc2ccccc2n1` [SAQUINAVIR], it took 0.005 µM to reach half-maximal inhibition with MT2 [2] (Homo sapiens, IIIB, MT2) (IC50). The CC50 in the test with MT2 [3] is above 10 µM.
